Experiments:
[1] = molecular target: Mast/stem cell growth factor receptor Kit (Homo sapiens, UniProt P10721); assay: Binding affinity to wild-type human partial length KIT (I571 to D952 residues) expressed in bacterial expression system assessed as residual binding level at 1 uM by Kinomescan method relative to control
[2] = molecular target: Dual specificity tyrosine-phosphorylation-regulated kinase 1B (Homo sapiens) (UniProt Q9Y463); assay: Binding affinity to wild-type human full length DYRK1B (M1 to S629 residues) expressed in bacterial expression system assessed as residual binding level at 1 uM by Kinomescan method relative to control
Outline: (§1)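 KINOMEscan competition binding against 468 purified kinases/mutants, test compound at 1 µM; residual binding relative to control.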

[3] = molecular target: Serine/threonine-protein kinase SIK1 (Homo sapiens) (UniProt P57059); assay: Binding affinity to wild-type human partial length SIK (M1 to Y304 residues) expressed in bacterial expression system assessed as residual binding level at 1 uM by Kinomescan method relative to control
[4] = molecular target: Rhodopsin kinase GRK7 (Homo sapiens) (UniProt Q8WTQ7); assay: Binding affinity to wild-type human full length GRK7 (M1 to L553 residues) expressed in mammalian expression system assessed as residual binding level at 1 uM by Kinomescan method relative to control
Outline: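 Single-concentration (1 μM) competition-binding screen run by KINOMEscan against a panel of 468 purified kinases and mutants. The read-out is the relative binding activity of the test compound to each kinase.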

[5] = molecular target: Serine/threonine-protein kinase DCLK1 (Homo sapiens) (UniProt O15075); assay: Binding affinity to wild-type human partial length DCAMKL1 (L270 to A662 residues) expressed in mammalian expression system assessed as residual binding level at 1 uM by Kinomescan method relative to control
Outline: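 Kinome-wide competition binding screen against a panel of 468 purified kinases/mutants, with the test compound at a single concentration of 1 μM. Read-out is the relative binding activity of each kinase in the presence of compound.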

[6] = molecular target: Myosin light chain kinase family member 4 (Homo sapiens) (UniProt Q86YV6); assay: Binding affinity to wild-type human partial length MYLK4 (V79 to S380 residues) expressed in bacterial expression system assessed as residual binding level at 1 uM by Kinomescan method relative to control
[7] = molecular target: Mitogen-activated protein kinase kinase kinase kinase 2 (Homo sapiens) (UniProt Q12851); assay: Binding affinity to wild-type human partial length MAP4K2 (M1 to G318 residues) expressed in mammalian expression system assessed as residual binding level at 1 uM by Kinomescan method relative to control
[8] = molecular target: Ribosomal protein S6 kinase alpha-5 (Homo sapiens) (UniProt O75582); assay: Binding affinity to wild-type human partial length N-terminal RPS6KA5 kinase domain 1 expressed in bacterial expression system assessed as residual binding level at 1 uM by Kinomescan method relative to control
[9] = molecular target: Mitogen-activated protein kinase 11 (Homo sapiens) (UniProt Q15759); assay: Binding affinity to wild-type human full length p38-beta (M1 to Q364 residues) expressed in bacterial expression system assessed as residual binding level at 1 uM by Kinomescan method relative to control
Outline: (§2)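 Single-concentration KINOMEscan (DiscoverX) binding screen at 1 μM against a panel of 468 purified kinases and mutants. The read-out is binding relative to control.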

[10] = molecular target: Fibroblast growth factor receptor 3 (Homo sapiens) (UniProt P22607); assay: Binding affinity to wild-type human partial length FGFR3 (R442 to S771 residues) expressed in bacterial expression system assessed as residual binding level at 1 uM by Kinomescan method relative to control
[11] = molecular target: Tyrosine-protein kinase ABL1 (Homo sapiens, UniProt P00519); assay: Binding affinity to wild-type human phosphorylated ABL1 (S229 to K512 residues) expressed in mammalian expression system assessed as residual binding level at 1 uM by Kinomescan method relative to control
[12] = molecular target: Dual specificity mitogen-activated protein kinase kinase 2 (Homo sapiens) (UniProt P36507); assay: Binding affinity to wild-type human full length MEK2 (M1 to V400 residues) expressed in mammalian expression system assessed as residual binding level at 1 uM by Kinomescan method relative to control; outline: as §2
EOL1 = assay: Antitumor activity against human EOL-1 cells xenografted in nu/nu mouse assessed as tumor growth inhibition at 25 mg/kg/day, ip; type: functional; settings: read-out: TGI
Outline: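 Female nu/nu mice (6 weeks) given subcutaneous right-flank injection of 5 million EOL-1 cells in PBS/Matrigel 1:1. At 200–400 mm3 tumors, randomized to groups of 6 and dosed daily i.p. for 14 days at 25, 50 or 100 mg/kg/d in 0.5% methylcellulose/0.4% Tween80. Tumor volume = W²×L/2, measured daily.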

[13] = molecular target: Calcium/calmodulin-dependent protein kinase type II subunit beta (Homo sapiens) (UniProt Q13554); assay: Binding affinity to wild-type human partial length CAMK2B (M1 to Q380 residues) expressed in bacterial expression system assessed as residual binding level at 1 uM by Kinomescan method relative to control
[14] = molecular target: Protein-tyrosine kinase 2-beta (Homo sapiens) (UniProt Q14289); assay: Binding affinity to wild-type human full length PYK2 (M1 to E967 residues) expressed in bacterial expression system assessed as residual binding level at 1 uM by Kinomescan method relative to control; outline: as §2
[15] = molecular target: Insulin-like growth factor 1 receptor (Homo sapiens) (UniProt P08069); assay: Binding affinity to wild-type human partial length IGF1R (L972 to D1294 residues) expressed in bacterial expression system assessed as residual binding level at 1 uM by Kinomescan method relative to control
[16] = molecular target: Phosphorylase b kinase gamma catalytic chain, liver/testis isoform (Homo sapiens) (UniProt P15735); assay: Binding affinity to wild-type human partial length PHKG2 (M1 to W300 residues) expressed in bacterial expression system assessed as residual binding level at 1 uM by Kinomescan method relative to control
Outline: (§3)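 KINOMEscan competition binding against a panel of 468 purified kinases/mutants, compound tested at 1 μM; readout is relative binding activity versus control.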

[17] = molecular target: Serine/threonine-protein kinase RIO3 (Homo sapiens) (UniProt O14730); assay: Binding affinity to wild-type human full length RIOK3 (M1 to E519 residues) expressed in bacterial expression system assessed as residual binding level at 1 uM by Kinomescan method relative to control; outline: as §1
[18] = molecular target: NT-3 growth factor receptor (Homo sapiens) (UniProt Q16288); assay: Binding affinity to wild-type human partial length TRKC (Q531 to G825 residues) expressed in mammalian expression system assessed as residual binding level at 1 uM by Kinomescan method relative to control; outline: as §3
[19] = molecular target: Macrophage colony-stimulating factor 1 receptor (Homo sapiens) (UniProt P07333); assay: Binding affinity to wild-type human partial length autoinhibited CSF1R (Y538 to S939 residues) expressed in mammalian expression system assessed as residual binding level at 1 uM by Kinomescan method relative to control
[20] = molecular target: Dual specificity protein kinase CLK3 (Homo sapiens) (UniProt P49761); assay: Binding affinity to wild-type human full length CLK3 (M1 to R490 residues) expressed in bacterial expression system assessed as residual binding level at 1 uM by Kinomescan method relative to control; outline: as §1

Dual specificity mitogen-activated protein kinase kinase 2 (Homo sapiens), sequence (P36507 whole entry, the tested form may be a part): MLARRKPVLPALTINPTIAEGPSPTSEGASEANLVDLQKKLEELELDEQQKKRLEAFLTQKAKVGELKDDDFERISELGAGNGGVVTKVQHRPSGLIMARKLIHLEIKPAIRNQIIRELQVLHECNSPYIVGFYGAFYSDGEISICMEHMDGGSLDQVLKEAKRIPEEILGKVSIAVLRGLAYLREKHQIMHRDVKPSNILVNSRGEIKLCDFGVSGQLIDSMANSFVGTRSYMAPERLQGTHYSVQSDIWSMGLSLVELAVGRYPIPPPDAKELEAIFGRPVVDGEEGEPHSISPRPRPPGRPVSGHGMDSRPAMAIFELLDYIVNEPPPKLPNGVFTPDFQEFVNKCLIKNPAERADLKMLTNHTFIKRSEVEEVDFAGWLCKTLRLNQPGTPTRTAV
Serine/threonine-protein kinase SIK1 (Homo sapiens), sequence (P57059 whole entry, the tested form may be a part): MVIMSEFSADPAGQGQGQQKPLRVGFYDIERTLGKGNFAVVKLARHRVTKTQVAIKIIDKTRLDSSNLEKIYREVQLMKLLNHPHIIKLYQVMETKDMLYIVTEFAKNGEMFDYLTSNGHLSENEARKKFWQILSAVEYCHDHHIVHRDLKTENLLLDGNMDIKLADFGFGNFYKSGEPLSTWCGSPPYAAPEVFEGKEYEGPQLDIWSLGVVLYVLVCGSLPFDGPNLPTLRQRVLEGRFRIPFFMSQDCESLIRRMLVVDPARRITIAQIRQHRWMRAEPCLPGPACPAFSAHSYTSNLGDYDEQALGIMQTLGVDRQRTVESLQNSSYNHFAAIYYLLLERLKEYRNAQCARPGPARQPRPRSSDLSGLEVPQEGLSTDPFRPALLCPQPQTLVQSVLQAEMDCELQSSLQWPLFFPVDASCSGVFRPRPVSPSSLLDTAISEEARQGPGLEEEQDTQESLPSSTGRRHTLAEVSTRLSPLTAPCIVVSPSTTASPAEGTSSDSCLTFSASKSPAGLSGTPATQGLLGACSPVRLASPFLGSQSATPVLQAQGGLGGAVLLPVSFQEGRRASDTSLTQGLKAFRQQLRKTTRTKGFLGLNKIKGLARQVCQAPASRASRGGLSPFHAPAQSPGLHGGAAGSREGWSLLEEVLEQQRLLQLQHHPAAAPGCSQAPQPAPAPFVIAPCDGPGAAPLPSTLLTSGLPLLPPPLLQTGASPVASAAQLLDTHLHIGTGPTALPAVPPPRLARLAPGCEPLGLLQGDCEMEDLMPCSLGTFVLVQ
Rhodopsin kinase GRK7 (Homo sapiens), sequence (Q8WTQ7 whole entry, the tested form may be a part): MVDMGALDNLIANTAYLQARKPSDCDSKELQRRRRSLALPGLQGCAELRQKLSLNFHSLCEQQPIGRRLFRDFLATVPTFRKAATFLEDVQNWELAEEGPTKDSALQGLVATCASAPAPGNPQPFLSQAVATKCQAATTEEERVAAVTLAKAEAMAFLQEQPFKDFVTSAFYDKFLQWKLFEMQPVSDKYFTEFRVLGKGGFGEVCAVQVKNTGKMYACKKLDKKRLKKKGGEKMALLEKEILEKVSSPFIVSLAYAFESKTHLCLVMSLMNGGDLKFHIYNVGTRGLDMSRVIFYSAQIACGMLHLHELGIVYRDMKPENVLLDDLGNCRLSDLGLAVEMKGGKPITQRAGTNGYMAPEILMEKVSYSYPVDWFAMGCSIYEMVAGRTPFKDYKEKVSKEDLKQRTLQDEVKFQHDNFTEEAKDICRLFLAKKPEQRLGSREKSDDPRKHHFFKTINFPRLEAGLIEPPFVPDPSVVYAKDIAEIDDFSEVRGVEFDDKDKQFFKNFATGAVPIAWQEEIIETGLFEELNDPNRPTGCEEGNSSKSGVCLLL
Serine/threonine-protein kinase DCLK1 (Homo sapiens), sequence (O15075 whole entry, the tested form may be a part): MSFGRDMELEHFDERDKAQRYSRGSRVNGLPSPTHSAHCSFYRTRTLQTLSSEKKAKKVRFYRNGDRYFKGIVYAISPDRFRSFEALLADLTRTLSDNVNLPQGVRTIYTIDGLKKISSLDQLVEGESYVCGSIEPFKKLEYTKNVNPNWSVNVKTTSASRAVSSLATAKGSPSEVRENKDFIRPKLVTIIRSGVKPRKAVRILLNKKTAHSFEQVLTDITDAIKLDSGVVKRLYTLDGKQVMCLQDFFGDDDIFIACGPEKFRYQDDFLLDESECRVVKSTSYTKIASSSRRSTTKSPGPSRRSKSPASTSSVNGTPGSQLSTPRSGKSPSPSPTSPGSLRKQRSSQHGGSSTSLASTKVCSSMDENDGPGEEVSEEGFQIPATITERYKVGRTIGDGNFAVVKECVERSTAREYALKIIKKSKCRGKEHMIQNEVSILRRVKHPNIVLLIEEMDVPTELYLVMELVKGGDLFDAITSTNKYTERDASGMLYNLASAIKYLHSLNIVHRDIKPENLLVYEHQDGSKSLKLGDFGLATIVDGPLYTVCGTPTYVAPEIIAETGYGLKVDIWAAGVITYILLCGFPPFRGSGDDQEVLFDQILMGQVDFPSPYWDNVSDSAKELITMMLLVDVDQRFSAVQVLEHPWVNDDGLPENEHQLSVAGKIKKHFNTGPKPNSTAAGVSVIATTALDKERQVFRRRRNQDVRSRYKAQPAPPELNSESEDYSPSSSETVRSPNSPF
Phosphorylase b kinase gamma catalytic chain, liver/testis isoform (Homo sapiens), sequence (P15735 whole entry, the tested form may be a part, canonical isoform): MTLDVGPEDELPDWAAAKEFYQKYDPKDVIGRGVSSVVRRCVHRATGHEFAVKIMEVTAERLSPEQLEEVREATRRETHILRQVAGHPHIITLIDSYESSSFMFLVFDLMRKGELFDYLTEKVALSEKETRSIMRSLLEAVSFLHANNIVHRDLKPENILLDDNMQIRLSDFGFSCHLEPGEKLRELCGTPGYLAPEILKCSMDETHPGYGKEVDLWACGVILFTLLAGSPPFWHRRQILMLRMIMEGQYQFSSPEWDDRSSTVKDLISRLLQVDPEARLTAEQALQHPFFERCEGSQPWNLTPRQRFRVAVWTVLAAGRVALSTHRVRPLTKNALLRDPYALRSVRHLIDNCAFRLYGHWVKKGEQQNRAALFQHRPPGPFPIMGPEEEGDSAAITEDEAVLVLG
Mitogen-activated protein kinase 11 (Homo sapiens), sequence (Q15759 whole entry, the tested form may be a part): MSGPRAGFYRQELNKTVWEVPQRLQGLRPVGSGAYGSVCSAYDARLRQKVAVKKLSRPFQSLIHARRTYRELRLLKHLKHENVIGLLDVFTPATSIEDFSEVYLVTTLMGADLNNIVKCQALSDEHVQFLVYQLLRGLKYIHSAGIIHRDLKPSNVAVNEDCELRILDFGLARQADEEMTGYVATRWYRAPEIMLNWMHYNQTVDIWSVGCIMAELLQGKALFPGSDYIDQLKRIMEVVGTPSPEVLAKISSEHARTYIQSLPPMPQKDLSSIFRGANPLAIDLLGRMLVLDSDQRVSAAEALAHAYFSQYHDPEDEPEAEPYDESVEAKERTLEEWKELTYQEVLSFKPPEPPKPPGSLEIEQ
Insulin-like growth factor 1 receptor (Homo sapiens), sequence (P08069 31-736 limits assumed): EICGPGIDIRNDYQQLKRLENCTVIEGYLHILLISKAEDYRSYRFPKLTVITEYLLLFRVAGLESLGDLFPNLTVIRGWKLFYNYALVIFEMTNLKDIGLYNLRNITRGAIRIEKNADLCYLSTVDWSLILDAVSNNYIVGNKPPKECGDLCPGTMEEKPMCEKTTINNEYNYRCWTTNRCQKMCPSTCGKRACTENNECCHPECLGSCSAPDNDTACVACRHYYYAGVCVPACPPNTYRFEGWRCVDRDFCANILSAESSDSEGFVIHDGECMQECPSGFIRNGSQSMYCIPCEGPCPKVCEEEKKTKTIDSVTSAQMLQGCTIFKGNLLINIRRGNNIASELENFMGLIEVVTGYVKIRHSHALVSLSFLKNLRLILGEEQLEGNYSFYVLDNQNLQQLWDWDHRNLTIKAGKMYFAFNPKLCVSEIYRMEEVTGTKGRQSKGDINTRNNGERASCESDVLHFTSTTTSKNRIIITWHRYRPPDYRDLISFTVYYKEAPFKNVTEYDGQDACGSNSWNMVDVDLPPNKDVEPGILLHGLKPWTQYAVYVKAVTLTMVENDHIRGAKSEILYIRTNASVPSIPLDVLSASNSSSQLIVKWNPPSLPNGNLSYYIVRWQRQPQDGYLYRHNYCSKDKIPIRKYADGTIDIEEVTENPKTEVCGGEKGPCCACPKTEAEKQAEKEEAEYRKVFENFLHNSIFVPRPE
Insulin-like growth factor 1 receptor (Homo sapiens), sequence (P08069 741-1367 limits assumed): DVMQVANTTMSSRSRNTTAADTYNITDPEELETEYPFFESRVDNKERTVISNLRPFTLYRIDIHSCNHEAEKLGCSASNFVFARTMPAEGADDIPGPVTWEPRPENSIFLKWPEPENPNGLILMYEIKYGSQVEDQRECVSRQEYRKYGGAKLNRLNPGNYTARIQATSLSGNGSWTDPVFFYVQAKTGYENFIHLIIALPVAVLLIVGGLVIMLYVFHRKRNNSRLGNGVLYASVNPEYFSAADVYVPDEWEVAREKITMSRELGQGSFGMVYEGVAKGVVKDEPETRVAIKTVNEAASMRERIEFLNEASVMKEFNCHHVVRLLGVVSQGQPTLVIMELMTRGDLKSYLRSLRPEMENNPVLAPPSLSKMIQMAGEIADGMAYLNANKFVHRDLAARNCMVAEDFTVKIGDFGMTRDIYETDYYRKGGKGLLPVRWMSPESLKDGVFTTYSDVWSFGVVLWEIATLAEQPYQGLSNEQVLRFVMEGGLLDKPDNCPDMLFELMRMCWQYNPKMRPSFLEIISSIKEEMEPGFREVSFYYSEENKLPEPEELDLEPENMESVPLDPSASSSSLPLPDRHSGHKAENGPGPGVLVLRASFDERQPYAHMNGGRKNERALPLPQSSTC
Myosin light chain kinase family member 4 (Homo sapiens), sequence (Q86YV6 whole entry, the tested form may be a part): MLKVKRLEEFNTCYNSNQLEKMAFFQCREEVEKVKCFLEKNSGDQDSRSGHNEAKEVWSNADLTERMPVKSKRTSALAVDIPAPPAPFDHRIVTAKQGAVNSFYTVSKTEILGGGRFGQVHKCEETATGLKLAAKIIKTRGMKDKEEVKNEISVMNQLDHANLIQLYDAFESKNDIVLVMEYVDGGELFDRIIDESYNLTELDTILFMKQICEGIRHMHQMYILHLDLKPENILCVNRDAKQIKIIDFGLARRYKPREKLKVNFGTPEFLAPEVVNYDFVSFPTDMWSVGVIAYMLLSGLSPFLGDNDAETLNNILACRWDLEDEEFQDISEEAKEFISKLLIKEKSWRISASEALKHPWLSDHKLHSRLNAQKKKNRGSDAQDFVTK

**Q.** With `Cc1ccc(NC(=O)c2ccc(CN(CCN(C)C)C(=O)c3cccnc3)cc2)cc1Nc1nccc(-c2cccnc2)n1` as the compound, how does the Activity [1] read?
**A.** Its Activity is 2.2%.

**Q.** What about the Activity [2] of the same compound?
**A.** The Activity was 51%.

**Q.** And the Activity [3]?
**A.** Its Activity is 100%.

**Q.** And the Activity [4]?
**A.** Its Activity is 100%.

**Q.** What about the Activity [5] of the same compound?
**A.** The Activity was 78%.

**Q.** What about the Activity [6] of the same compound?
**A.** The Activity was 76%.

**Q.** And the Activity [7]?
**A.** The Activity was 100%.

**Q.** What about the Activity [8] of the same compound?
**A.** The Activity was 86%.

**Q.** What about the Activity [9] of the same compound?
**A.** Its Activity is 100%.

**Q.** And the Activity [10]?
**A.** The Activity was 100%.

**Q.** And the Activity [11]?
**A.** Its Activity is 73%.

**Q.** And the Activity [12]?
**A.** Its Activity is 86%.

**Q.** And the inhibition in vivo at 25 mg/kg/day (EOL1)?
**A.** Its inhibition in vivo at 25 mg/kg/day is 71.5%.

**Q.** What about the Activity [13] of the same compound?
**A.** Its Activity is 99%.

**Q.** What about the Activity [14] of the same compound?
**A.** The Activity was 99%.

**Q.** And the Activity [15]?
**A.** Its Activity is 95%.

**Q.** And the Activity [16]?
**A.** Its Activity is 89%.

**Q.** And the Activity [17]?
**A.** Its Activity is 69%.

**Q.** What about the Activity [18] of the same compound?
**A.** Its Activity is 89%.

**Q.** What about the Activity [19] of the same compound?
**A.** The Activity was 100%.

**Q.** What about the Activity [20] of the same compound?
**A.** The Activity was 94%.
